# Screening results: PubChem, several laboratories
# HSF1 inhib: HSF1 inhibitors in luciferase reporter cells, primary screen, cell-based, NIH3T3, luminescence; NIH3T3-HGL HSE-luciferase, MG132-induced, luminescence 8 h; stronger effect = lower value; activity change, negative = inhibition, % at 7.5 µM (by protocol); 300,000 tested, 0.77% active; AID 2098, 2009;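 active = more than half of replicate wells show activity change below -50%, luminescence cut by over half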;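 also: luciferase reports HSF-1 transcriptional activity via heat shock element; 0% = median of DMSO wells and -100% = zero luminescence signal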
# HSF-1 act: HSF-1 activators, primary screen, NIH3T3-HGL cells, MG132 stress, luminescence, single point. activation, % at 9 µM. NIH3T3-HGL HSF-1 luciferase reporter, 8 h; 100% = twice DMSO control signal. 300,000 tested, 1.7% active;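 active = mean replicate activation of at least 50% with a set share of replicates each reaching 50%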;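 also: 0% = median of the neutral control wells and 100% = twice that signal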
# PHOSPHO1 block: PubChem AID 1565 | recombinant PHOSPHO1, absorbance phosphatase assay | inhibition, % at 13.3 µM | 290,000 tested, 1.1% active | Phosphoethanolamine/phosphocholine phosphatase (Homo sapiens), Q8TCT1; in the data active = inhibition above about 60%
# Target sequence (Q8TCT1 whole entry, looked up): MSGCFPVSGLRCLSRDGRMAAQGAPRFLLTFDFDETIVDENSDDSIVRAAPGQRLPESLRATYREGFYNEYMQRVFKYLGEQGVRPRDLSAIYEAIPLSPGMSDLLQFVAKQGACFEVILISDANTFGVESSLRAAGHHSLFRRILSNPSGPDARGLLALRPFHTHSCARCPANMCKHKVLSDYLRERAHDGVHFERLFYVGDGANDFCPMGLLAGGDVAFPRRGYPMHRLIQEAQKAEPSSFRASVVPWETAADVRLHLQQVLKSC
# AI-2 QS mod: Vibrio harveyi AI-2 quorum sensing modulators, primary screen, JMH597 strain, luminescence/OD600 ratio; Vibrio harveyi JMH597 AI-2 luminescence/OD600 ratio, 9 h; stronger effect = lower value; strain lacks LuxN and CqsS sensors; 0 = neutral-control median; activity change, % at 7.5 µM; 300,000 tested, 0.4% active; in the data active = activity change below about -75%, passing the limit was not always enough;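 also: luminescence divided by OD600 gain over 9 h not by final OD600 alone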
# core dimer inh: inhibitors of HCV core protein dimerization, primary screen, biochemical, TR-FRET, high-throughput; TR-FRET GST/Flag-core106 dimerization, 1536-well; inhibition, % at 5 µM; 300,000 tested, 0.33% active; AID 1899, 2009;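 active = inhibition above the mean of all tested compounds plus 3 SD, set per screening campaign, cut at about 45% in these data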
#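 Assay system: tagged HCV core106 pair (GST and Flag); medium: KF-containing HEPES buffer, pH 7.45, DTT, CHAPS, BSA; also added: Eu donor and XL665 acceptor anti-tag antibodies; dosing: 5 µM single dose; timing: compound-protein-antibody incubation 4 h at 22.5 °C; signal: TR-FRET 671 and 617 nm emission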
# ALR inh: inhibitors of human ALR sulfhydryl oxidase, primary screen, biochemical, H2O2 detection, HRP-luminol luminescence, single point. purified ALR, DTT oxidation. inhibition, % (concentration not given with the values). 290,000 tested, 3.8% active. AID 485317, 2010;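 active = mean replicate inhibition above about 79%, with every replicate also reaching it, limit read from the data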
# Target sequence (P55789 whole entry, looked up): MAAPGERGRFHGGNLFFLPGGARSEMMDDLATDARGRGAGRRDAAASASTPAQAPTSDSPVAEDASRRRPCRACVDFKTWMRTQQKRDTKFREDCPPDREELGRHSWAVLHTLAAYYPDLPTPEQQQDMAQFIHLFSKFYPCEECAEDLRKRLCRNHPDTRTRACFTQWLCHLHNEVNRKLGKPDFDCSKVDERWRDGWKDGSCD
# * = called active by the depositor; . = not tested or not shown. The list is not random: actives were taken first. Their share in the collection is about 6.8%.
SMILES,HSF1 inhib,HSF-1 act,PHOSPHO1 block,AI-2 QS mod,core dimer inh,ALR inh
Cc1ccc(S(=O)(=O)N(C)CC(=O)N2CC(C)OC(C)C2)cc1 (configuration not stated),-5.3,-1.0,7.6,0.9,5.5,-10.7
COc1cc(/C=N/NC(=O)C(C)n2nnc3ccccc32)ccc1O (configuration not stated),2.1,14.9,7.1,-11.9,-4.7,97.4*
c1ccc2c(c1)Cc1cc(CN3CCOCC3)ccc1-2,41.0,56.4*,15.6,3.2,-4.0,-5.6
Cc1nccn1CC(=O)c1ccc(O)c(O)c1,.,.,.,.,.,87.0*
COc1cc(/C=C/C(C)=O)cc(OC)c1OC,0.9,11.2,-1.3,16.7,-6.4,13.0
COc1ccccc1Nc1nc(-c2sc(NC(=O)c3ccco3)nc2C)cs1,-2.2,2.6,86.5*,13.4,-1.6,-1.2
CC1(C)CC(=O)C=C(CN2C(=O)c3ccccc3C2=O)C1=O,.,.,.,.,.,1.4
NC(=O)CNC(=O)c1ccc(Cl)cc1,-4.9,-12.5,25.4,7.2,0.5,-12.9
Cc1cccc(C)c1NC(=O)CN(C)C(=O)[C@H](C)NC(=O)c1ccco1,.,.,.,.,.,-1.4
CCOc1cc(/C=C2\NC(=O)NC2=O)cc([N+](=O)[O-])c1O,-3.0,4.2,12.9,24.1,-18.6,88.3*
O=C(Cc1coc2ccc3ccccc3c12)NCc1ccccc1,-3.5,-8.1,-10.9,5.0,4.5,-23.0
Cc1ccc2c(=O)cc(C(=O)Nc3ccc(S(=O)(=O)Nc4onc(C)c4C)cc3)oc2c1,1.1,1.7,34.1,22.8,1.0,96.9*
CC(C)[C@H](NC(=O)OC(C)(C)C)c1nnc(SCC(=O)Nc2ccc(Br)cc2)o1,31.6,84.1*,-6.7,34.7,-3.4,-12.3
O=C(CCSc1ccc(Cl)cc1)c1ccco1,9.1,34.1,24.1,5.1,-3.5,48.1
O=c1c(/C=N/Nc2ccccc2)c(Sc2nnnn2-c2ccccc2)nc2ccccn12,.,.,93.0*,.,.,.
O=C(CN1CCOCC1)Nc1ccc([N+](=O)[O-])cc1,7.7,34.7,.,12.2,-0.9,-6.3
COC(=O)c1cc(C(=O)c2ccc(C(C)(C)C)cc2)c[nH]1,10.4,25.8,32.8,-85.3*,-0.4,35.2
COC(=O)c1cc(Br)c(=O)n(CCc2ccc(O)cc2)c1,-0.5,4.9,2.9,24.4,-2.8,90.0*
COc1ccc(C2C(C(C)=O)=C(O)C(=O)N2c2ccc(O)cc2)cc1 (configuration not stated),2.4,6.4,34.0,17.4,-1.6,87.9*
COc1cc(/C=C(\C#N)C(=O)Nc2cccc3ncccc23)ccc1O,13.9,62.6*,43.9,11.1,-5.2,-8.6
CCN1C(=O)CS/C1=N\S(=O)(=O)c1ccc(Cl)cc1,-1.9,-1.7,21.4,12.0,-3.4,-0.2
COc1ccc(OC)c(N2C(=NC(=O)C3CCCCC3)SC3CS(=O)(=O)CC32)c1 (configuration not stated),0.9,6.9,1.9,35.7,-1.0,2.1
COc1cc(CNc2ccc3[nH]c(=O)[nH]c3c2)ccc1OCc1ccc(F)cc1,20.7,40.8,14.1,0.1,-29.0,89.4*
CC(C)C1=Nc2cccc3cccc(c23)N1,-2.0,6.3,-117.6,26.4,-37.1,.
CCCCN(C(=O)CCNC(=O)NC12CC3CC(CC(C3)C1)C2)c1c(N)n(CCC)c(=O)[nH]c1=O,-2.5,-8.4,.,-4.5,-9.4,5.8
SMILES,HSF1 inhib,HSF-1 act,PHOSPHO1 block,AI-2 QS mod,core dimer inh,ALR inh
CCn1c(=O)cc(SCC(=O)Nc2ccc(OC)c(OC)c2)c2ccccc21,2.7,3.7,-2.7,15.0,1.6,.
c1ccc(-c2noc(-c3ccc4ccccc4c3)n2)nc1,-78.0*,-82.3,15.6,0.4,1.0,-2.6
COc1ccc(CNC(=O)c2csc3c2CCCC3)cc1,.,.,.,.,.,-12.5
CCCCc1c(O)nc(SCC(=O)NCC2CCCO2)[nH]c1=O (configuration not stated),-11.5,-2.6,-7.5,-5.3,-6.4,17.6
Cc1cccc(Sc2ccc([N+](=O)[O-])cn2)c1,-5.3,-6.6,-12.2,22.3,-1.5,-11.3
CSc1ccccc1C(=O)Nc1cc(C)ccc1C,21.1,58.0*,33.5,20.8,7.4,1.7
CCn1c(N)c(C(=O)NCCOC)sc1=S,-4.9,-6.7,17.1,26.4,4.9,99.8*
O=S(=O)(c1ccc(NC(=S)NCc2ccco2)cc1)N1CCCCC1,.,.,50.8,-88.0*,3.9,7.0
O=C(NNC(=O)C1CCN(c2ncccn2)CC1)c1ccc(F)cc1,-6.6,-3.6,31.0,17.9,-3.3,-0.7
CN(C)c1ccc(CNC(=O)C2CCN(S(=O)(=O)c3ccc4c(c3)CCCC(=O)N4)CC2)cc1,0.1,-6.5,22.6,24.0,7.4,98.1*
O=C(CSc1ccccc1)Nc1ccc2c(c1)C(=O)NC2=O,-9.8,-7.2,6.2,35.4,-0.6,-5.6
CCC(=O)NC(c1ccc(C)cc1)c1ccc2cccnc2c1O (configuration not stated),-32.5,-34.4,.,-12.6,16.7,-5.0
CC1(C)CC(=O)C=C(C(=O)N2CCCC(C(=O)c3cccc(Cl)c3)C2)O1 (configuration not stated),1.6,11.0,47.7,5.8,3.8,-0.5
COCCNC(=O)/C(C#N)=C/c1cc(Br)c(O)c(OC)c1,2.3,-6.5,-7.7,24.4,-33.5,82.9*
Cc1cc(C(=O)NCC(=O)OCC(=O)NCC2CCCO2)ccc1[N+](=O)[O-] (configuration not stated),.,.,.,.,.,-4.4
COc1ccc(C(C)(C)C)cc1NC(=O)c1ccccc1-n1cnnn1,.,.,.,.,.,12.4
COc1ccc(N2CCN(C(=O)CCCn3c(=S)[nH]c4cc5c(cc4c3=O)OCO5)CC2)cc1,10.4,27.3,41.1,13.0,8.8,15.7
Cn1cc([N+](=O)[O-])c(C(=O)N/N=C/c2ccncc2)n1,-0.6,-11.6,14.5,13.3,-6.2,-22.3
CN(C)S(=O)(=O)c1ccc(-c2csnn2)s1,-86.2*,-89.1,17.1,48.7,0.2,-4.6
